Data on 12 compounds can be found in ChEMBL document CHEMBL1136302, “Modified 3-alkyl-1,8-dibenzylxanthines as GTP-competitive inhibitors of phosphoenolpyruvate carboxykinase” (Bioorg Med Chem Lett, 2003).

The first experiment can be described thus: Inhibitory activity against human cytosolic phosphoenolpyruvate carboxykinase (PEPCK) enzyme. In short, it runs like this:
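Recombinant human cytosolic GST-PEPCK at room temperature in 30 mM potassium phosphate pH 7.6 with 0.3 mM GTP, 0.3 mM OAA, 3 mM MgCl2, 0.075 mM MnCl2, 1 mM DTT, 0.2 mM ADP, 1 mM NADH and 1 mg/mL BSA. Coupled to pyruvate kinase and lactate dehydrogenase (0.9 U/mL each). Absorbance change at 340 read over 20 min. Eight concentrations in duplicate, averaged; IC50 derived.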
For `CCCCn1c(=O)n(Cc2ccccc2F)c(=O)c2[nH]c(Cc3ccc(NC(C)=O)cc3)nc21`, half-maximal inhibition (IC50) was put at 2.11 µM.

`C=CCn1c(=O)c2[nH]c(Cc3ccc(N)cc3)nc2n(CCCC)c1=O` showed a half-inhibitory concentration (IC50) of 37 µM.

The compound `CCCCn1c(=O)n(CCC)c(=O)c2[nH]c(C)nc21` had a half-inhibitory concentration (IC50) of 375 µM. This IC50 is about 10-fold higher than that of the compound before.

Compound `C=CCn1c(=O)c2[nH]c(C)nc2n(CCCC)c1=O` gave an IC50 of 225 µM.

In the case of `CCCCn1c(=O)n(Cc2ccccc2)c(=O)c2[nH]c(Cc3ccc(NC(C)=O)cc3)nc21`, the half-maximal inhibitory concentration (IC50) worked out at 8.15 µM.

`C=CCn1c(=O)c2[nH]c(CC)nc2n(CCCC)c1=O` registered a half-inhibitory concentration (IC50) of 100 µM.

A short description of another experiment: Inhibitory activity against human cytosolic phosphoenolpyruvate carboxykinase (PEPCK) enzyme at a concentration of 25 uM. A digest of the protocol:
(§1)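 The same coupled GST-PEPCK assay was run in 30 mM potassium phosphate pH 7.6 at room temperature. It used 0.3 mM each of GTP and OAA, plus Mg2+/Mn2+, ADP, NADH and BSA, with pyruvate kinase and lactate dehydrogenase coupling. Rate was read at 340 over 20 min. Percent inhibition is given at the highest concentration tested, as the duplicate average.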
For the compound `CCCCn1c(=O)n(CCOC)c(=O)c2[nH]c(Cc3ccc(NC(C)=O)cc3)nc21`, the inhibition is 36%.

In turn, `C=CCn1c(=O)c2[nH]c(Cc3ccccc3)nc2n(CCCC)c1=O` had an inhibition of 29%.

`CCCCn1c(=O)n(Cc2cccc(F)c2)c(=O)c2[nH]c(Cc3ccc(NC(C)=O)cc3)nc21` showed an inhibition of 46%.

Another experiment is described as follows: Inhibitory activity against human cytosolic phosphoenolpyruvate carboxykinase (PEPCK) enzyme at a concentration of 500 uM. A digest of the protocol: as §1
Compound `C=CCn1c(=O)c2c(nc(C)n2CC)n(CCCC)c1=O` returned an inhibition of 34%.

Take `C=CCn1c(=O)c2[nH]cnc2n(CCCC)c1=O`: the inhibition came out at 39%.

`C=CCn1c(=O)c2[nH]c(-c3ccc(NC(C)=O)cc3)nc2n(CCCC)c1=O` had an inhibition of 1.7%.
